Source: ChEMBL document CHEMBL1137990, “Design and synthesis of novel indole beta-diketo acid derivatives as HIV-1 integrase inhibitors” (J Med Chem, 2004)

Experiments:
CEM-SS = assay: Cytotoxic concentration against HIV-1 was evaluated in human T-cell line CEM-SS; type: functional
In short: (§1)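 CEM-SS human T cells at 5 × 10³ cells/well infected with HIV-1 RF (MOI 0.3). Serial compound dilutions added at once; cultured 6 days at 37 °C, 5% CO₂. Viability read by XTT (0.2 mg/mL, 4 h) absorbance at 450 nm. AZT and dextran sulfate run as controls. Toxicity measured on the same plate in uninfected CEM-SS cells.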

[1] = Therapeutic index is the ratio of CC50 to that of EC50; conditions: human; read-out: Therapeutic index
In short: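 CC50/EC50 ratio, both values from the same plate. CEM-SS cells were infected with HIV-1 RF (MOI 0.3) or left uninfected, with serial compound dilutions. Cultures ran 6 days at 37 °C. Viability was read by XTT absorbance at 450 nm.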

[2] = target: T1, Human immunodeficiency virus type 1 integrase (Human immunodeficiency virus 1, UniProt Q7ZJM1); assay: Inhibitory concentration against HIV-1 integrase mediated strand transfer reaction
T1 sequence (Q7ZJM1 whole entry): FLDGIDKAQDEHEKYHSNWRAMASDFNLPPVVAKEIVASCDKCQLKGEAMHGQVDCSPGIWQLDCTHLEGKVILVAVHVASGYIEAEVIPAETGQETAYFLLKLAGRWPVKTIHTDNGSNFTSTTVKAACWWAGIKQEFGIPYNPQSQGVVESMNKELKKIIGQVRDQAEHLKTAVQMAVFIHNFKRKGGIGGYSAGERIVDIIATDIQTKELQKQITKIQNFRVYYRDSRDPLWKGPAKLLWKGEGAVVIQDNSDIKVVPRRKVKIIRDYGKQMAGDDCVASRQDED
In short: (§2)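 Wild-type IN at 200 nM final, preincubated with inhibitor for 30 min at 30 °C in buffer of 50 mM NaCl, 1 mM HEPES pH 7.5, 50 µM EDTA, 50 µM DTT, 10% glycerol, 7.5 mM MnCl₂, 0.1 mg/mL BSA, 10 mM 2-mercaptoethanol, 10% DMSO, 25 mM MOPS pH 7.2. Then 20 nM 5′-³²P-labeled linear oligonucleotide substrate added, 1 h more; quenched with formamide/EDTA loading dye; products resolved on gel.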

[3] = target: T1, Human immunodeficiency virus type 1 integrase; assay: Inhibitory concentration against HIV-1 integrase mediated 3' processing reaction; in short: as §2
[4] = target: Human immunodeficiency virus type 1 integrase (Human immunodeficiency virus 1) (UniProt Q7ZJM1); assay: Selectivity index against HIV-1 integrase
Sequence of Human immunodeficiency virus type 1 integrase (Human immunodeficiency virus 1) (Q7ZJM1 as listed by the source): as the sequence (Q7ZJM1 whole entry) above

[5] = system: Human immunodeficiency virus 1; assay: Effective concentration required for the inhibition of HIV-1 cytopathic effect; type: functional, organism-based; in short: as §1

IC50 [2] | IC50 [3] | Selectivity index [4] | EC50 [5] | SMILES | CC50 (CEM-SS) | selectivity ratio [1]
2 µM | 100 µM | 50 | 37 µM | Cn1cc(/C(O)=C/C(=O)C(=O)O)c2ccccc21 | > 200 µM | > 5.4
– | – | – | > 60 µM | CCn1c(C(=O)CC(=O)C(=O)OC)cc2ccccc21 | 60 µM | –
14 µM | 100 µM | 7 | > 1.1 µM | COC(=O)C(=O)CC(=O)c1cc2cc3c(cc2n1Cc1ccccc1)OCO3 | 1.1 µM | –
1.6 µM | 16 µM | 10 | > 110 µM | CCn1c(/C(O)=C/C(=O)C(=O)O)cc2ccccc21 | 110 µM | –
3 µM | 45 µM | 15 | 123 µM | CCn1cc(/C(O)=C/C(=O)C(=O)O)c2cc3c(cc21)OCO3 | > 200 µM | > 1.6
3 µM | 100 µM | 33 | > 108 µM | Cn1cc(/C(O)=C/C(=O)C(=O)O)c2cc3c(cc21)OCO3 | 108 µM | –
26 µM | > 100 µM | > 3.8 | 19 µM | CCn1cc(C(=O)CC(=O)C(=O)OC)c2ccccc21 | > 200 µM | > 10.5
45 µM | 100 µM | 2 | > 106 µM | COC(=O)C(=O)CC(=O)c1cc2ccccc2n1C | 106 µM | –
65 µM | 85 µM | 1.3 | > 75 µM | CCn1c(C(=O)CC(=O)C(=O)OC)cc2cc3c(cc21)OCO3 | 75 µM | –
2 µM | 11 µM | 5 | > 200 µM | Cn1c(/C(O)=C/C(=O)C(=O)O)cc2cc3c(cc21)OCO3 | > 200 µM | –
3 µM | 93 µM | 31 | 9 µM | CCn1cc(/C(O)=C/C(=O)C(=O)O)c2ccccc21 | 108 µM | 12
5 µM | 55 µM | 11 | > 57 µM | CCn1c(/C(O)=C/C(=O)C(=O)O)cc2cc3c(cc21)OCO3 | 57 µM | –
60 µM | > 100 µM | > 1.6 | > 31 µM | COC(=O)C(=O)CC(=O)c1cn(C)c2cc3c(cc12)OCO3 | 31 µM | –
1 µM | 20 µM | 20 | – | O=C(O)C(=O)/C=C(\O)c1cc2ccccc2n1Cc1ccccc1 | – | –
50 µM | 100 µM | 2 | > 200 µM | COC(=O)C(=O)CC(=O)c1cc2cc3c(cc2n1C)OCO3 | > 200 µM | –
6 µM | 50 µM | 8 | > 81 µM | Cn1c(/C(O)=C/C(=O)C(=O)O)cc2ccccc21 | 81 µM | –
2 µM | 35 µM | 17 | > 3.8 µM | O=C(O)C(=O)/C=C(\O)c1cc2cc3c(cc2n1Cc1ccccc1)OCO3 | 3.8 µM | –

SMILES | IC50 [2] | IC50 [3] | Selectivity index [4] | EC50 [5] | CC50 (CEM-SS) | selectivity ratio [1]
O=C(O)C(=O)/C=C(\O)c1cn(Cc2ccccc2)c2ccccc12 | 1 µM | 12 µM | 12 | – | – | –
